Among the data in ChEMBL document CHEMBL1143856, “Iromycins from Streptomyces sp. and from synthesis: new inhibitors of the mitochondrial electron transport chain” (Bioorg Med Chem, 2008) are IC50 and Activity values, retold here.

Bounds are passed on as bounds.

The target in data set [1] is Mitochondrial complex I; NADH oxidoreductase (Bos taurus, UniProt P25708+P52505). The data set can be described thus: Inhibition of NADH-ubiquinone oxidoreductase assessed as NADH oxidase activity in bovine heart submitochondrial particles. It counts as protein-complex assay. In a few lines: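 Bovine heart mitochondria isolated by differential centrifugation and sonicated to submitochondrial particles. Assay buffer was 75 mM air-saturated Na/K phosphate, pH 7.4, with 1 mM EDTA and 1 mM MgCl2, and 42–219 µg/mL protein, at 30 °C. Inhibitors were added in methanol (≤2% v/v) with 4 min preincubation. Reaction started with 0.16 mM NADH; A340 decrease followed over 4 min. Means of 2–4 independent experiments.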

The test system of a further data set is HepG2. Briefly: Cytotoxicity against human HepG2 cells. In kind it is functional, cell-based. In a few lines:
(§1)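 Human gastric adenocarcinoma HM02, hepatocellular carcinoma HepG2 and breast adenocarcinoma MCF7 lines tested following NCI directives. Cytotoxicity expressed as IC50.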

The subject of a further data set is Mus musculus. Briefly: Toxicity in mouse at 100 mg/kg, ip. In kind it is organism-based. The arrangement: dose 100 mg/kg, route intraperitoneal. To be noted: in vivo.
Data set [2] in a line: Cytotoxicity against human HM02 cells. It counts as functional, cell-based. In a few lines:
as §1

For the next data set, the system named is MCF7. Briefly: Cytotoxicity against human MCF7 cells. In kind it is functional, cell-based. In a few lines: as §1
A further data set concerns L929. Briefly: Cytotoxicity against mouse L929 fibroblasts. In kind it is cell-based.

Mitochondrial complex I; NADH oxidoreductase, sequence (P25708 21-464 limits assumed, other chains not shown): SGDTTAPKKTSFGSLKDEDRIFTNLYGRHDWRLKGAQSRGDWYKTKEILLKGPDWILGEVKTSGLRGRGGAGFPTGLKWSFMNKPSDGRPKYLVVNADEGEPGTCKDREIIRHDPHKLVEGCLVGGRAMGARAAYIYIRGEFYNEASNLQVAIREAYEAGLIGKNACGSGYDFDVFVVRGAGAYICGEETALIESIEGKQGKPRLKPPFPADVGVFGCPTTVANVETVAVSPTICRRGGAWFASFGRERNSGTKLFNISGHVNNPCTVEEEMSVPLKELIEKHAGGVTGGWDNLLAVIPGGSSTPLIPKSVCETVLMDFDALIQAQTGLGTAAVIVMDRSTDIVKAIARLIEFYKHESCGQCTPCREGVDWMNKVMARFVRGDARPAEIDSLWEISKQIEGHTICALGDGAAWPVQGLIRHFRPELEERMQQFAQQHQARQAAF

As for `CCCc1c(C/C=C(\C)C/C=C/C(C)C)[nH]c(=O)c(C)c1OC(C)=O` [IROMYCIN AA], the IC50 in data set [1] is above 23.4 µM.

`CCCc1c(CCC(C)CCCC(C)C)[nH]c(=O)c(C)c1O` (centres undefined) [IROMYCIN AH]: the IC50 in data set [1] was 2.21 µM.

In the case of `CCCc1c(C/C=C(\C)C/C=C/C(C)C)[nH]c(=O)c(C)c1OC` [IROMYCIN AM], the IC50 in data set [1] was found to be 2.8 µM.

`CCCc1c(C/C=C(\C)C/C=C/C(C)C)oc(=O)c(C)c1O` [IROMYCIN AO]: the IC50 in data set [1] was above 26.6 µM.

With `CCCc1c(C/C=C(\C)C/C=C/C(C)C)[nH]c(=O)c(C)c1O` [IROMYCIN A], the concentration for half-maximal inhibition (IC50) in the data set on HepG2 was above 30 µM; in data set [1], 0.461 µM; in data set [2] it was above 30 µM; with MCF7 it was above 30 µM; in the data set on L929, 66 µM. The Activity result in the data set with Mus musculus was “Non-toxic”.

Regarding `CCCc1c(C/C=C(\C)C/C=C/C(C)(C)O)[nH]c(=O)c(C)c1OC(C)=O` [IROMYCIN BA], the IC50 in data set [1] was above 22.4 µM.

Take `CCCc1c(C/C=C(\C)C/C=C/C(C)(C)O)[nH]c(=O)c(C)c1OC` [IROMYCIN BM]: in data set [1], the IC50 was above 24.3 µM.

For `CCCc1c(C/C=C(\C)C/C=C/C(C)(C)O)[nH]c(=O)c(C)c1O` [IROMYCIN B], the concentration for half-maximal inhibition (IC50) was above 30 µM in the data set on HepG2; 17.8 µM in data set [1]; above 30 µM in data set [2]; above 30 µM with MCF7; 66 µM in the data set on L929.

`CC/C=C/C/C(C)=C/Cc1[nH]c(=O)c(C)c(O)c1CCC` [IROMYCIN C]: in data set [1], the IC50 is 3.52 µM.

As to `CCCc1c(C/C=C(\C)C/C=C/C(C)O)[nH]c(=O)c(C)c1O` (centres undefined) [IROMYCIN D], in data set [1], the 50% inhibitory concentration (IC50) was above 26.5 µM.

For the compound `CCCC1(O)C(C/C=C(\C)C/C=C/C(C)C)=NC(=O)C(C)=C1O` (centres undefined) [IROMYCIN E], the IC50 in data set [1] was above 25.3 µM.

In the case of `CCCC1=C(C/C=C(\C)C/C=C/C(C)C)N=C(O)C(C)(O)C1=O` (centres undefined) [IROMYCIN F], the IC50 in data set [1] was above 25.3 µM.

With `CCCCC/C(C)=C/Cc1oc(=O)c(C)c(O)c1CCC` [IROMYCIN MO], in data set [1], the IC50 was 8.55 µM.

Consider `CCCCC/C(C)=C/Cc1[nH]c(=O)c(C)c(O)c1CCC` [IROMYCIN M], for which the 50% inhibitory concentration (IC50) in data set [1] is 1.01 µM; with L929, 66 µM.

Turning to `CCCc1c(C/C=C(\C)C/C=C/C(C)(C)C)oc(=O)c(C)c1O` [IROMYCIN SO], the half-maximal inhibitory concentration (IC50) in data set [1] was determined as 15.1 µM.

On to `CCCc1c(C/C=C(\C)C/C=C/C(C)(C)C)[nH]c(=O)c(C)c1O` [IROMYCIN S], for which the concentration for half-maximal inhibition (IC50) in data set [1] is 0.183 µM; with L929, 10 µM.

Regarding `C/C=C(\C)[C@H](O)[C@H](C)/C=C(C)/C=C/C/C(C)=C/Cc1nc(OC)c(OC)c(O)c1C` [PIERICIDIN A], the half-maximal inhibitory concentration (IC50) in data set [1] was 0.005 µM; in the data set with L929, 0.00043 µM.

Usually IC50 stands for the concentration that gives 50% inhibition.
